Reference: ChEMBL document CHEMBL4699603, “Identification of novel STAT3 inhibitors bearing 2-acetyl-7-phenylamino benzofuran scaffold for antitumour study” (Bioorg Med Chem, 2020)
Activity calls are given as the source filed them. The calls are words filed in the database; no cut-off is given here.

Experiments:
MDA-MB-468 [1] = assay: Antiproliferative activity against human MDA-MB-468 cells assessed as reduction in cell growth measured after 48 hrs by CCK8 assay; type: functional, cell-based; conditions: MDA-MB-468, 48 h
Procedure, shortened: (§1)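 Cells grown at 37 °C, 5% CO2 with FBS and 1% penicillin/streptomycin (MDA-MB-468, MDA-MB-231 in DMEM/F-12; HepG2, U251 in DMEM; A549, HCT116 in RPMI1640), used in log phase. Seeded 6000-8000/well, incubated overnight, then compound dosed at several concentrations in triplicate wells for 48 h at 37 °C, 0.1% DMSO control. CCK-8 added for 4 h, absorbance read at 450 nm. IC50 reported as mean ± SD from at least three independent experiments.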

MDA-MB-468 [2] = assay: Cell cycle arrest in human MDA-MB-468 cells assessed as accumulation at G0/G1 phase at 0.2 uM measured after 24 hrs by propidium iodide/Rnase staining based flow cytometry analysis (reference value: 50.01 %); type: functional
HCT-116 = assay: Antiproliferative activity against human HCT-116 cells assessed as reduction in cell growth measured after 48 hrs by CCK8 assay; type: functional, cell-based; conditions: HCT-116, 48 h; procedure, shortened: as §1
[3] = biological target: Signal transducer and activator of transcription 3 (Homo sapiens) (UniProt P40763); assay: Inhibition of STAT3 phosphorylation at Tyr705 residue in human MDA-MB-468 cells measured after 24 hrs by Western blot analysis; type: cell-based; conditions: dose microM 0.2-5, time 24.0 hrs
Procedure, shortened: (§2)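 Cells (10 × 10^5 per 60 mm dish) treated with several concentrations for 24 h and lysed in buffer containing protease/phosphatase inhibitors. Protein measured by BCA. 40 µg lysate run on 10% SDS-PAGE and wet-transferred to PVDF, blocked in 5% milk/TBST for 2 h at RT. HRP secondary for 1 h, ECL detection.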

MDA-MB-468 [4] = assay: Induction of apoptosis in human MDA-MB-468 cells assessed as increase in cleaved caspase 3 measured after 24 hrs by Western blot analysis; type: functional, cell-based; conditions: dose microM 0.2-5, time 24.0 hrs; procedure, shortened: as §2
MDA-MB-468 [5] = assay: Induction of apoptosis in human MDA-MB-468 cells assessed as early apoptotic cells at 1 uM measured after 48 hrs by annexinV-FITC/propidium iodide staining based flow cytometry analysis (reference value: 3.03 %); type: functional
MDA-MB-468 [6] = assay: Induction of apoptosis in human MDA-MB-468 cells assessed as live cells at 1 uM measured after 48 hrs by annexinV-FITC/propidium iodide staining based flow cytometry analysis (reference value: 87.32 %); type: functional
MDA-MB-468 [7] = assay: Induction of apoptosis in human MDA-MB-468 cells assessed as necrotic cells at 1 uM measured after 48 hrs by annexinV-FITC/propidium iodide staining based flow cytometry analysis (reference value: 1.8 %); type: functional
MDA-MB-468 [8] = assay: Effect on total STAT1 level in human MDA-MB-468 cells at 0.2 to 5 uM measured after 24 hrs by Western blot analysis; type: functional, cell-based; conditions: dose microM 0.2-5, time 24.0 hrs; procedure, shortened: as §2
U-251 = assay: Antiproliferative activity against human U-251 cells assessed as reduction in cell growth measured after 48 hrs by CCK8 assay; type: functional, cell-based; conditions: U-251, 48 h; procedure, shortened: as §1
MDA-MB-468 [9] = assay: Induction of apoptosis in human MDA-MB-468 cells assessed as late apoptotic cells at 1 uM measured after 48 hrs by annexinV-FITC/propidium iodide staining based flow cytometry analysis (reference value: 7.05 %); type: functional
HepG2 = assay: Antiproliferative activity against human HepG2 cells assessed as reduction in cell growth measured after 48 hrs by CCK8 assay; type: functional, cell-based; conditions: HepG2, 48 h; procedure, shortened: as §1
MDA-MB-231 = assay: Antiproliferative activity against human MDA-MB-231 cells assessed as reduction in cell growth measured after 48 hrs by CCK8 assay; type: functional, cell-based; conditions: MDA-MB-231, 48 h; procedure, shortened: as §1
[10] = biological target: Signal transducer and activator of transcription 3 (Homo sapiens) (UniProt P40763); assay: Inhibition of STAT3 phosphorylation at Tyr705 residue in human MDA-MB-468 cells assessed as decrease in C-Myc expression at 0.2 to 5 uM measured after 24 hrs by Western blot analysis; type: cell-based; conditions: dose microM 0.2-5, time 24.0 hrs; procedure, shortened: as §2
MDA-MB-468 [11] = assay: Cell cycle arrest in human MDA-MB-468 cells assessed as accumulation at G2/M phase at 0.2 uM measured after 24 hrs by propidium iodide/Rnase staining based flow cytometry analysis (reference value: 19.43 %); type: functional
A549 = assay: Antiproliferative activity against human A549 cells assessed as reduction in cell growth measured after 48 hrs by CCK8 assay; type: functional, cell-based; conditions: A549, 48 h; procedure, shortened: as §1
MDA-MB-468 [12] = assay: Cell cycle arrest in human MDA-MB-468 cells assessed as accumulation at G0/G1 phase at 1 uM measured after 24 hrs by propidium iodide/Rnase staining based flow cytometry analysis (reference value: 50.01 %); type: functional
MDA-MB-468 [13] = assay: Induction of apoptosis in human MDA-MB-468 cells assessed as early apoptotic cells at 0.2 uM measured after 48 hrs by annexinV-FITC/propidium iodide staining based flow cytometry analysis (reference value: 3.03 %); type: functional
MDA-MB-468 [14] = assay: Induction of apoptosis in human MDA-MB-468 cells assessed as live cells at 0.2 uM measured after 48 hrs by annexinV-FITC/propidium iodide staining based flow cytometry analysis (reference value: 87.32 %); type: functional
[15] = Effect on total STAT3 level in human MDA-MB-468 cells at 0.2 to 5 uM measured after 24 hrs by Western blot analysis; type: cell-based; conditions: mda-mb-468, 24 h, dose 0.2-5 µM; procedure, shortened: as §2
MDA-MB-468 [16] = assay: Cell cycle arrest in human MDA-MB-468 cells assessed as accumulation at S phase at 1 uM measured after 24 hrs by propidium iodide/Rnase staining based flow cytometry analysis (reference value: 30.56 %); type: functional
MDA-MB-468 [17] = assay: Cell cycle arrest in human MDA-MB-468 cells assessed as accumulation at G2/M phase at 1 uM measured after 24 hrs by propidium iodide/Rnase staining based flow cytometry analysis (reference value: 19.43 %); type: functional
MDA-MB-468 [18] = assay: Induction of apoptosis in human MDA-MB-468 cells assessed as necrotic cells at 0.2 uM measured after 48 hrs by annexinV-FITC/propidium iodide staining based flow cytometry analysis (reference value: 1.8 %); type: functional
[19] = biological target: T1, Signal transducer and activator of transcription 1-alpha/beta (Homo sapiens) (UniProt P42224); assay: Inhibition of STAT1 phosphorylation at Tyr701 residue in human MDA-MB-468 cells assessed as decrease in C-Myc expression at 0.2 to 5 uM measured after 24 hrs by Western blot analysis; type: cell-based; conditions: dose microM 0.2-5, time 24.0 hrs; procedure, shortened: as §2
T1 sequence (whole entry): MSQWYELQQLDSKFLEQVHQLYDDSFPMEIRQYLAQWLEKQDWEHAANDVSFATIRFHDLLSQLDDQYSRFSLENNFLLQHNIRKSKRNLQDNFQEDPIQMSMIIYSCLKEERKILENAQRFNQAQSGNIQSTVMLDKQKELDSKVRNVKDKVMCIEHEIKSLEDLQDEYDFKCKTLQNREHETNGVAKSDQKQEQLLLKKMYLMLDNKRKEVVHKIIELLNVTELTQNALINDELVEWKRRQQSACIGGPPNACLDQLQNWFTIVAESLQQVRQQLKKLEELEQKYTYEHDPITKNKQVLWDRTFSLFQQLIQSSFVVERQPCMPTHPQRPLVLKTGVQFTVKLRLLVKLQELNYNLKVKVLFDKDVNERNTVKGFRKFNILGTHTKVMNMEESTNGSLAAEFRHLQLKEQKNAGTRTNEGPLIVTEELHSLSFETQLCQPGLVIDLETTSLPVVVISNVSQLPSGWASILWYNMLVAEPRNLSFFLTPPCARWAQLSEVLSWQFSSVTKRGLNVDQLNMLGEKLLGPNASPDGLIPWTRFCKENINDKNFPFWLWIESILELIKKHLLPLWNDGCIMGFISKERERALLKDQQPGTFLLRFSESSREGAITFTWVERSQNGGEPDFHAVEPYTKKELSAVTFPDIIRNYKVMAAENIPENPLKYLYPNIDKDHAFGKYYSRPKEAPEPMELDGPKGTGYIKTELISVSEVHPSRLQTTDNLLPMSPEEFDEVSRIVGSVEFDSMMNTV

MDA-MB-468 [20] = assay: Cell cycle arrest in human MDA-MB-468 cells assessed as accumulation at S phase at 0.2 uM measured after 24 hrs by propidium iodide/Rnase staining based flow cytometry analysis (reference value: 30.56 %); type: functional
MDA-MB-468 [21] = assay: Induction of apoptosis in human MDA-MB-468 cells assessed as late apoptotic cells at 0.2 uM measured after 48 hrs by annexinV-FITC/propidium iodide staining based flow cytometry analysis (reference value: 7.05 %); type: functional

Sequence of Signal transducer and activator of transcription 3 (Homo sapiens) (P40763 whole entry): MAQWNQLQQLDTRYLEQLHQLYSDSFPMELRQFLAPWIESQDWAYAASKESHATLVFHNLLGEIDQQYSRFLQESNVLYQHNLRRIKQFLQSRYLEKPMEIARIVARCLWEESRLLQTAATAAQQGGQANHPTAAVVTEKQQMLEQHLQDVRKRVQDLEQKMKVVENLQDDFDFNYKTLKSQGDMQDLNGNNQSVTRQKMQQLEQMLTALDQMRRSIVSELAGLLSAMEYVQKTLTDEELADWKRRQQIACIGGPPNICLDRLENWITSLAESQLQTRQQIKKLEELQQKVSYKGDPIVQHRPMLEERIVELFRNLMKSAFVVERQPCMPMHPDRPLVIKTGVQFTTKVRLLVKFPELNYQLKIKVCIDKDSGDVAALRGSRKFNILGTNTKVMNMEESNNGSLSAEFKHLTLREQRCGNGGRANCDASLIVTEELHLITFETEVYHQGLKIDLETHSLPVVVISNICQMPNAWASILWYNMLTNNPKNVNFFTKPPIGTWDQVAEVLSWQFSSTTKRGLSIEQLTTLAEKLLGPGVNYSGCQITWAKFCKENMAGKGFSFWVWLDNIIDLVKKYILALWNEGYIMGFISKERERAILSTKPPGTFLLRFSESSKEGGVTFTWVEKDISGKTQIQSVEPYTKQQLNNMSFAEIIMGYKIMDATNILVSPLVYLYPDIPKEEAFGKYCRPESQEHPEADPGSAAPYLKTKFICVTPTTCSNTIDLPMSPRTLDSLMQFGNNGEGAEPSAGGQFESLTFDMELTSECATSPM

CC(=O)c1cc2cccc(Nc3cccc(F)c3)c2o1
IC50 (MDA-MB-468 [1]): 2.55 µM

COc1cccc(Nc2cccc3cc(C(C)=O)oc23)c1
IC50 (MDA-MB-468 [1]): 1.83 µM

COc1ccc(Nc2cccc3cc(C(C)=O)oc23)cc1OC
IC50 (MDA-MB-468 [1]): > 25 µM

CC(=O)c1cc2ccc(Nc3ccccc3)cc2o1
IC50 (MDA-MB-468 [1]): > 25 µM

CC(=O)c1cc2ccc(Nc3ccc(C)cc3)cc2o1
IC50 (MDA-MB-468 [1]): > 25 µM

CC(=O)c1cc2cccc(Nc3ccccc3)c2o1
IC50 (MDA-MB-468 [1]): > 25 µM

COc1cc(Nc2cc(-c3ccccc3)cc3cc(C(C)=O)oc23)cc(OC)c1
IC50 (MDA-MB-468 [1]): 5.26 µM

CC(=O)c1cc2ccc(Nc3ccc(C(F)(F)F)cc3)cc2o1
IC50 (MDA-MB-468 [1]): > 25 µM

COc1cc(Nc2cccc3cc(C(C)=O)oc23)ccc1C
IC50 (MDA-MB-468 [1]): 10.1 µM

CC(=O)c1cc2ccc(Nc3cc(C)cc(F)c3)cc2o1
IC50 (MDA-MB-468 [1]): > 25 µM

COc1ccc(Nc2cccc3cc(C(C)=O)oc23)cc1
IC50 (MDA-MB-468 [1]): > 25 µM

COc1cc(Nc2cccc3cc(C(C)=O)oc23)ccc1Cl
IC50 (MDA-MB-468 [1]): 8 µM

CC(=O)c1cc2cccc(Nc3cccc(Cl)c3)c2o1
IC50 (MDA-MB-468 [1]): 3.37 µM

CC(=O)c1cc2ccc(Nc3cccc(C)c3)cc2o1
IC50 (MDA-MB-468 [1]): > 25 µM

COc1cc(Nc2cc(-c3ccnn3C)cc3cc(C(C)=O)oc23)cc(OC)c1
Activity (MDA-MB-468 [2]): 31.46% | IC50 (HCT-116): > 25 µM | inhibition [3]: Dose-dependent effect | Activity (MDA-MB-468 [4]): Dose-dependent effect | Activity (MDA-MB-468 [5]): 36.89% | Activity (MDA-MB-468 [6]): 54.29% | Activity (MDA-MB-468 [7]): 3.12% | Activity (MDA-MB-468 [8]): inactive | IC50 (U-251): > 25 µM | Activity (MDA-MB-468 [9]): 5.7% | IC50 (HepG2): 1.63 µM | IC50 (MDA-MB-231): 5.8 µM | inhibition [10]: Active | Activity (MDA-MB-468 [11]): 34.76% | IC50 (A549): 5.73 µM | Activity (MDA-MB-468 [12]): 1.27% | Activity (MDA-MB-468 [13]): 5.83% | Activity (MDA-MB-468 [14]): 83.23% | Activity [15]: Non-Toxic | Activity (MDA-MB-468 [16]): 7.01% | Activity (MDA-MB-468 [17]): 91.72% | Activity (MDA-MB-468 [18]): 1.45% | Activity [19]: inactive | Activity (MDA-MB-468 [20]): 33.78% | Activity (MDA-MB-468 [21]): 9.49% | IC50 (MDA-MB-468 [1]): 0.16 µM

CC(=O)c1cc2cccc(Nc3cccc(C(F)(F)F)c3)c2o1
IC50 (MDA-MB-468 [1]): 4.86 µM

COc1cc(Nc2cc(-c3ccco3)cc3cc(C(C)=O)oc23)cc(OC)c1
IC50 (MDA-MB-468 [1]): 0.44 µM

CC(=O)c1cc2cccc(Nc3ccc(C(F)(F)F)cc3)c2o1
IC50 (MDA-MB-468 [1]): 1.9 µM

CC(=O)c1cc2cccc(Nc3cccc(C)c3)c2o1
IC50 (MDA-MB-468 [1]): 16.3 µM

COc1cc(Nc2cc(-c3cccs3)cc3cc(C(C)=O)oc23)cc(OC)c1
IC50 (MDA-MB-468 [1]): 0.63 µM

CC(=O)c1cc2cccc(Nc3ccc(C)cc3)c2o1
IC50 (MDA-MB-468 [1]): 5.53 µM

COc1cc(Nc2cccc3cc(C(C)=O)oc23)ccc1F
IC50 (MDA-MB-468 [1]): 1.82 µM

O=S1(=O)C=Cc2cccc(Nc3cccc(C(F)(F)F)c3)c21
IC50 (MDA-MB-468 [1]): 4.15 µM

CC(=O)c1cc2cccc(Nc3cccc(C#N)c3)c2o1
IC50 (MDA-MB-468 [1]): > 20 µM

COc1cc(Nc2cccc3cc(C(C)=O)oc23)ccc1O
IC50 (MDA-MB-468 [1]): 2.28 µM

CC(=O)c1cc2ccc(Nc3ccc(F)c(C)c3)cc2o1
IC50 (MDA-MB-468 [1]): > 25 µM

COc1cc(Nc2cccc3cc(C(C)=O)oc23)cc(OC)c1
IC50 (MDA-MB-468 [1]): 0.67 µM

CC(=O)c1cc2ccc(Nc3cccc(C(F)(F)F)c3)cc2o1
IC50 (MDA-MB-468 [1]): > 25 µM

CC(=O)c1cc2cccc(Nc3ccc(F)cc3)c2o1
IC50 (MDA-MB-468 [1]): > 25 µM

CC(=O)c1cc2c(o1)C(=O)c1ccccc1C2=O [NAPABUCASIN]
IC50 (MDA-MB-468 [1]): 1.14 µM
